# Measured values gathered from unrelated publications.
# Protocols differ between the studies behind these lines.
# Target: Phosphatidylinositol 4,5-bisphosphate 3-kinase catalytic subunit gamma isoform (PIK3CG, Homo sapiens, UniProt P48736)
Structure (SMILES),test,conditions,measurement,result
Cc1ccc(C(=O)Nc2ccc(CN3CCN(C)CC3)c(C(F)(F)F)c2)cc1C#Cc1cnc2cccnn12,"enzyme activity, inhibitor",23.5 nM,remaining activity,85%
Cc1c(NC(=O)c2cc(C(N)=O)nc3cc(F)ccc23)c(C(F)(F)F)nn1Cc1ccc(C#N)cc1,"cell-free assay, competition with immobilised ligand",1 µM,remaining binding,80%
COc1cc(-c2cc(-c3ccc(N4CCNCC4)cc3)cnc2C)cc(OC)c1OC,"enzyme activity, inhibitor",1 µM,inhibition,11%
Cc1ccc(C(=O)NCc2ccsc2)cc1C#Cc1cn(C(C)C)c2ncnc(N)c12,"enzyme activity, inhibitor",1 µM,activity vs control,96%
C=CC(=O)Nc1cc(Nc2nccc(Nc3cc(Cl)c(F)cc3C(C)(C)O)n2)c(OC)cc1N1CC[C@@H](N(C)C)C1,"enzyme activity, inhibitor",1 µM,inhibition,11%
Cc1ccc(NC(=O)c2ccc(C)c(C(F)(F)F)c2)cc1C#Cc1nn(C2CCC(O)CC2)c2ncnc(N)c12 (stereo not drawn),"enzyme activity, inhibitor",10 µM,remaining activity,87%
CC1=C(C#N)[C@@H](c2ccc3[nH]nc(C)c3c2)C(C#N)=C(c2ccc(Cl)cc2)N1,"cell-free assay, competition with immobilised ligand",1 µM,remaining binding,100%
CS(=O)(=O)Nc1cccc(-c2csc(NC(=O)CSc3nc4nccnc4c(=O)n3CCc3ccccc3)n2)c1,"enzyme activity, inhibitor",10 µM,inhibition,20%
CS(=O)(=O)c1cc(C2(NC(=O)c3cncc4c3cnn4-c3ccc(F)cc3)CC2)ccn1,"cell-free assay, competition with immobilised ligand",1 µM,remaining binding,82%
CC(C)CCn1c(SCC(=O)Nc2ccccc2C(F)(F)F)nc2nccnc2c1=O,"enzyme activity, inhibitor",10 µM,inhibition,< 20%
CCc1ccccc1C(=O)Nc1n[nH]c2c(C)c(F)c(C3C(C#N)=C(C)N(C)C(C)=C3C#N)cc12,"cell-free assay, competition with immobilised ligand",1 µM,remaining binding,100%
O=S(=O)(Nc1cc(Sc2ncn[nH]2)c(O)c2ccccc12)c1ccc(-c2ccccc2)cc1,"enzyme activity, inhibitor",1 µM,remaining activity,≥ 75%
